{"data": "Measurements of several laboratories", "sample": "plasma", "note": "Protocols differ between the studies behind these lines."}
{"Compound": "CCNC(=O)c1nc(-c2ccc3[nH]c(-c4nc(C)no4)cc3c2)c(C)[nH]1", "species": "Sprague-Dawley rat", "route": "intravenous", "dose": "1 mg/kg", "endpoint": "AUC", "result": "2.4 µM·h"}
{"Compound": "N#Cc1ccc(Nc2nc(N)cc(Oc3c(F)cc(-c4ccc(C#N)cc4)cc3F)n2)cc1", "species": "Sprague-Dawley rat", "route": "oral", "dose": "5 mg/kg", "endpoint": "AUC", "result": "100 ng·h/mL"}
{"Compound": "Cc1noc(-c2cc3cc(-c4nc(C(=O)NCc5ccncc5)[nH]c4C)ccc3[nH]2)n1", "species": "Sprague-Dawley rat", "route": "intravenous", "dose": "1 mg/kg", "endpoint": "AUC", "result": "3 µM·h"}
{"Compound": "CCOC(=O)[C@@]12C[C@@H]1[C@@H](n1ccc3c(NC)nc(C#Cc4ccc(Cl)s4)nc31)[C@H](O)[C@@H]2O", "species": "male Sprague-Dawley rat", "route": "oral", "dose": "1 mg/kg", "endpoint": "AUC(0-inf)", "result": "38.2 ng·h/mL"}
{"Compound": "N#Cc1[nH]nnc1-c1cccc(OCc2cc(C(F)(F)F)ccc2C(F)(F)F)c1", "species": "male Sprague-Dawley rat", "route": "oral", "dose": "10 mg/kg", "endpoint": "AUC", "result": "46400 ng·h/mL"}
{"Compound": "Oc1c(Br)cc(Cl)c2cccnc12", "species": "Sprague-Dawley rat", "route": "oral", "dose": "20 mg/kg", "endpoint": "AUC(0-inf)", "result": "4500 ng·h/mL"}
{"Compound": "O=C1N(Cc2ccccc2Cl)c2ccccc2C12NN=C(c1ccccc1)S2 (centres unmarked)", "species": "Sprague-Dawley rat", "route": "oral", "dose": "40 mg/kg", "endpoint": "AUC", "result": "2820 ng·h/mL"}
{"Compound": "CCc1cc(C(=O)NC)c2nccc(N3CCc4c(cc(Cn5ccnc5)cc4-c4cn(C)nc4C(F)(F)F)C3=O)c2c1", "species": "male Sprague-Dawley rat", "route": "intravenous", "dose": "3 mg/kg", "endpoint": "AUC(0-inf)", "result": "1280 ng·h/mL"}
{"Compound": "C=CC(=O)N1CC2CC(n3nc(-c4ccc(C(=O)Nc5ccccn5)cc4)c4c(N)ncnc43)CC2C1 (centres unmarked)", "species": "male Wistar rat", "route": "oral", "dose": "3 mg/kg", "endpoint": "AUC(0-t)", "result": "908 ng·h/mL"}
{"Compound": "COc1cc2c3c(n(CCCN4CCOCC4)c(=O)c2cc1OC)-c1cc2c(cc1C3=O)OCO2", "species": "female Fischer 344 rat", "route": "intravenous", "dose": "12 mg/m²", "notes": "single dose", "endpoint": "AUC(0-inf)", "result": "403 ng·h/mL"}
{"Compound": "N#Cc1[nH]nnc1-c1cc(Cl)cc(/C=C/c2cccc(C(F)(F)F)c2)c1", "species": "male Sprague-Dawley rat", "route": "oral", "dose": "10 mg/kg", "endpoint": "AUC", "result": "16700 ng·h/mL"}
